Reference: ChEMBL document CHEMBL4406859, “Antitumor and antiviral activities of 4-substituted 1,2,3-triazolyl-2,3-dibenzyl-L-ascorbic acid derivatives” (Eur J Med Chem, 2019)
Active and inactive are the calls of the source. The calls are words filed in the database; no cut-off is given here.

How the values were obtained:
[1] = system: Cytomegalovirus; assay: Antiviral activity against Cytomegalovirus Davis infected in human HELF cells assessed as reduction in virus-induced cytopathogenicity incubated for 7 days by Giemsa staining based microscopic analysis; type: functional, organism-based; conditions: Human betaherpesvirus 5, Davis, 168 h
Summary of the method: (§1)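 Confluent HEL fibroblasts infected with CMV (Davis or AD-169) at 100 PFU/well for 2 h. Residual virus removed, then medium with graded compound concentrations added (duplicate). Incubated 7 days at 37 °C. Cytopathogenicity scored microscopically after ethanol fixation and Giemsa staining. EC50 read from plots of % cytopathogenicity versus concentration.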

[2] = system: Influenza B virus; assay: Antiviral activity against Influenza B virus (B/Ned/537/05) infected in dog MDCK cells assessed as reduction in virus-induced cytopathogenicity incubated for 7 days by MTS assay; type: functional, organism-based
[3] = system: Influenza A virus; assay: Antiviral activity against Influenza A virus (A/Ned/378/05(H1N1)) infected in dog MDCK cells assessed as reduction in virus-induced cytopathogenicity incubated for 7 days by microscopic analysis; type: functional, organism-based
[4] = system: SW-620; assay: Antiproliferative activity against human SW620 cells assessed as reduction in cell viability incubated for 72 hrs by MTT assay; type: functional, cell-based; conditions: SW-620, 72 h
Summary of the method: (§2)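 Cells (ATCC) grown in DMEM with 10 FBS, penicillin/streptomycin, 2 mM glutamine, 37 °C, 5 CO2. 5000 cells/well seeded; after 24 h, freshly prepared dilutions at five concentrations (0.01–100 μM) added for 72 h. MTT read-out; absorbance converted to percentage growth by NIH formulas. Two experiments in quadruplicate; IC50 by linear regression.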

[5] = system: Human coronavirus 229E; assay: Antiviral activity against Human coronavirus 229E infected in human HELF cells assessed as reduction in virus-induced cytopathogenicity incubated for 7 days by microscopic analysis; type: functional, organism-based
[6] = system: Influenza B virus; assay: Antiviral activity against Influenza B virus (B/Ned/537/05) infected in dog MDCK cells assessed as reduction in virus-induced cytopathogenicity incubated for 7 days by microscopic analysis; type: functional, organism-based
[7] = system: Human alphaherpesvirus 3; assay: Antiviral activity against thymidine kinase positive Varicella zoster virus infected in human HELF cells assessed as reduction in virus-induced cytopathogenicity incubated for 7 days by Giemsa staining based microscopic analysis; type: functional, organism-based; conditions: Human alphaherpesvirus 3, HELF, 168 h
[8] = system: HeLa; assay: Antiproliferative activity against human HeLa cells assessed as reduction in cell viability incubated for 72 hrs by MTT assay; type: functional, cell-based; summary of the method: as §2
[9] = system: Human alphaherpesvirus 3; assay: Antiviral activity against thymidine kinase deficient Varicella zoster virus infected in human HELF cells assessed as reduction in virus-induced cytopathogenicity incubated for 7 days by Giemsa staining based microscopic analysis; type: functional, organism-based; conditions: Human alphaherpesvirus 3, HELF, 168 h
[10] = system: Human alphaherpesvirus 2; assay: Antiviral activity against Herpes simplex virus 2 G infected in human HELF cells assessed as reduction in virus-induced cytopathogenicity incubated for 7 days by microscopic analysis; type: functional, organism-based; conditions: for EC50: Human alphaherpesvirus 2, G, 168 h
[11] = system: Sindbis virus; assay: Antiviral activity against Sindbis virus infected in vero cells assessed as reduction in virus-induced cytopathogenicity incubated for 7 days by microscopic analysis; type: functional, organism-based
[12] = system: Coxsackievirus B4; assay: Antiviral activity against Human coxsackievirus B4 infected in vero cells assessed as reduction in virus-induced cytopathogenicity incubated for 7 days by microscopic analysis; type: functional, organism-based
[13] = system: MCF7; assay: Antiproliferative activity against human MCF7 cells assessed as reduction in cell viability incubated for 72 hrs by MTT assay; type: functional, cell-based; conditions: MCF7, 72 h; summary of the method: as §2
[14] = system: A549; assay: Antiproliferative activity against human A549 cells assessed as reduction in cell viability incubated for 72 hrs by MTT assay; type: functional, cell-based; conditions: A549, 72 h; summary of the method: as §2
[15] = system: Cytomegalovirus; assay: Antiviral activity against Cytomegalovirus AD169 infected in human HELF cells assessed as reduction in virus-induced cytopathogenicity incubated for 7 days by Giemsa staining based microscopic analysis; type: functional, organism-based; conditions: Human betaherpesvirus 5, AD169, HELF, 168 h; summary of the method: as §1
[16] = system: Influenza A virus; assay: Antiviral activity against Influenza A virus (A/Ned/378/05(H1N1)) infected in dog MDCK cells assessed as reduction in virus-induced cytopathogenicity incubated for 7 days by MTS assay; type: functional, organism-based
[17] = system: Influenza A virus H3N2; assay: Antiviral activity against Influenza A virus (A/HK/7/87(H3N2)) infected in dog MDCK cells assessed as reduction in virus-induced cytopathogenicity incubated for 7 days by MTS assay; type: functional, organism-based; conditions: A/Hong Kong/7/1987(H3N2)
[18] = system: Human alphaherpesvirus 1; assay: Antiviral activity against Herpes simplex virus 1 KOS infected in human HELF cells assessed as reduction in virus-induced cytopathogenicity incubated for 7 days by microscopic analysis; type: functional, organism-based; conditions: strain KOS
[19] = system: Human alphaherpesvirus 1; assay: Antiviral activity against Herpes simplex virus 1 TK-KOS-ACV infected in human HELF cells assessed as reduction in virus-induced cytopathogenicity incubated for 7 days by microscopic analysis; type: functional, organism-based; conditions: for EC50: Human alphaherpesvirus 1, TK-KOS-ACV, 168 h
[20] = system: Human adenovirus 2; assay: Antiviral activity against Human adenovirus 2 infected in human HELF cells assessed as reduction in virus-induced cytopathogenicity incubated for 7 days by microscopic analysis; type: functional, organism-based
[21] = system: HCT-116; assay: Antiproliferative activity against human HCT116cells assessed as reduction in cell viability incubated for 72 hrs by MTT assay; type: functional, cell-based; conditions: HCT-116, 72 h; summary of the method: as §2
[22] = Cytotoxicity against human HELF cells assessed as reduction in cell viability incubated for 3 days by coulter counter method; type: cell-based; conditions: 72 h
Summary of the method: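 HEL cells seeded at 5 x 10^3/well and allowed to proliferate 24 h, then exposed to graded compound concentrations for 3 days at 37 °C. Cell number counted with a Coulter counter.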

[23] = system: HepG2; assay: Antiproliferative activity against human HepG2 cells assessed as reduction in cell viability incubated for 72 hrs by MTT assay; type: functional, cell-based; conditions: HepG2, 72 h; summary of the method: as §2
[24] = system: Reovirus sp.; assay: Antiviral activity against Reovirus infected in vero cells assessed as reduction in virus-induced cytopathogenicity incubated for 7 days by microscopic analysis; type: functional, organism-based
[25] = Cytotoxicity against human HELF cells assessed as minimum cytotoxic concentration by observing alteration in cell morphology incubated for 3 days by microscopic analysis; type: cell-based; conditions: for MCC at 72 h: HELF cells; for MCC: 72 h
Summary of the method: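 Read-out is the minimum cytotoxic concentration (MCC): the lowest compound concentration giving a microscopically detectable change in cell morphology. Measured on confluent human embryonic lung (HEL) fibroblast cultures exposed to a range of compound concentrations.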

[26] = system: Influenza A virus H3N2; assay: Antiviral activity against Influenza A virus (A/HK/7/87(H3N2)) infected in dog MDCK cells assessed as reduction in virus-induced cytopathogenicity incubated for 7 days by microscopic analysis; type: functional, organism-based; conditions: A/Hong Kong/7/1987(H3N2)
[27] = system: CFPAC-1; assay: Antiproliferative activity against human CFPAC-1 cells assessed as reduction in cell viability incubated for 72 hrs by MTT assay; type: functional, cell-based; summary of the method: as §2
[28] = system: HFF; assay: Cytotoxicity against human HFF cells assessed as reduction in cell viability incubated for 72 hrs by MTT assay; type: cell-based; summary of the method: as §2
[29] = Homo sapiens, CFPAC-1, 72 h, read-out: IC50

SMILES	EC50 [1] [µM]	Activity [2]	Activity [3]	IC50 [4] [µM]	Activity [5]	Activity [6]	EC50 [7] [µM]	IC50 [8] [µM]	EC50 [9] [µM]	Activity [10]	Activity [11]	Activity [12]	IC50 [13] [µM]	EC50 [15] [µM]	Activity [16]	Activity [17]	Activity [18]	Activity [19]	CC50 [22] [µM]	MCC at 72 h [25] [µM]	further results
COc1ccccc1-c1cn(C/C=C2\OC(=O)C(OCc3ccccc3)=C2OCc2ccccc2)nn1	10.8	inactive	inactive	> 100	inactive	inactive	> 100	> 100	> 20	inactive	inactive	inactive	> 100	> 100	inactive	inactive	inactive	inactive	4.29	100	IC50 [14]: > 100 µM; Activity [20]: inactive; IC50 [21]: > 100 µM; IC50 [23]: > 100 µM; Activity [24]: inactive; Activity [26]: inactive; IC50 [27, 29]: > 100 µM; IC50 [28]: > 100 µM
O=c1[nH]c(=O)n([C@H]2C[C@H](O)[C@@H](CO)O2)cc1/C=C/Br [BRIVUDINE]	–	–	–	–	–	–	18.4	–	0.0066	–	–	–	–	–	–	–	–	–	179	–	EC50 [10]: > 250 µM; MCC [25]: 250 to 300 µM
COc1ccc(-c2cn(C/C=C3\OC(=O)C(OCc4ccccc4)=C3OCc3ccccc3)nn2)cc1	5.74	inactive	inactive	> 100	inactive	inactive	> 100	> 100	> 100	inactive	inactive	inactive	39.1	20	inactive	inactive	inactive	inactive	> 100	> 100	IC50 [14]: > 100 µM; Activity [20]: inactive; IC50 [21]: > 100 µM; IC50 [23]: > 100 µM; Activity [24]: inactive; Activity [26]: inactive; IC50 [27, 29]: > 100 µM; IC50 [28]: > 100 µM
O=C1O/C(=C\Cn2cc(-c3cc(F)cc(F)c3)nn2)C(OCc2ccccc2)=C1OCc1ccccc1	8.94	inactive	inactive	> 100	inactive	inactive	14.6	17.7	> 100	inactive	inactive	inactive	> 100	9.36	inactive	inactive	inactive	inactive	> 100	100	IC50 [14]: > 100 µM; Activity [20]: inactive; IC50 [21]: > 100 µM; IC50 [23]: > 100 µM; Activity [24]: inactive; Activity [26]: inactive; IC50 ([27]; cfpac-1): Not Active; IC50 [28]: > 100 µM
Nc1nc2c(ncn2COCCO)c(=O)[nH]1 [ACYCLOVIR]	–	–	–	–	–	–	–	–	–	–	–	–	–	–	–	–	–	–	> 440	–	EC50 [10]: 2 µM; EC50 [19]: 17 µM; EC50 ([20]; Human mastadenovirus C, 168 h): 5.8 µM; MCC [25]: 250 to 440 µM
Nc1ccn(C[C@@H](CO)OCP(=O)(O)O)c(=O)n1 [CIDOFOVIR]	0.65	–	–	–	–	–	–	–	–	–	–	–	–	0.43	–	–	–	–	214	–	EC50 [10]: 5.3 µM; EC50 [19]: 4.5 µM; MCC [25]: 250 to 300 µM
Nc1nc(O)c2ncn(COC(CO)CO)c2n1 [GANCICLOVIR]	2.3	–	–	–	–	–	–	–	–	–	–	–	–	3.15	–	–	–	–	> 350	> 350	EC50 [10]: 0.3 µM
C[Si](C)(C)c1cn(C[C@H](O)[C@H]2OC(=O)C(OCc3ccccc3)=C2OCc2ccccc2)nn1	12.1	inactive	inactive	56	inactive	inactive	> 20	22.3	> 20	inactive	inactive	inactive	12.1	> 100	inactive	inactive	inactive	inactive	22.3	100	Activity [20]: inactive; IC50 [21]: 31.8 µM; IC50 [23]: 24.1 µM; Activity [24]: inactive; Activity [26]: inactive; IC50 [27, 29]: 52.6 µM; IC50 [28]: 20 µM
